Values after ≈ are worked out from the molar mass of the structure shown.
Assays:
[1] = Inhibition of recombinant Plasmodium falciparum M1 aminopeptidase using H-Leu-NHMec as substrate preincubated for 10 mins followed by addition of substrate by spectrofluorimetric analysis
Procedure, shortened: (§1)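 E. coli-expressed enzymes, purified by Ni-NTA and size exclusion. Preincubation 10 min at 37°C with inhibitor: M1 in 100 mM Tris pH 8.0; M17 in 50 mM Tris pH 8.0, 2 mM CoCl2. Substrate H-Leu-NHMec kept below Km. Fluorescence ex 355/em 460 nm followed to steady-state velocity. Inhibitor range 500pM–500 μM. Ki from Dixon plots (1/V vs [I]).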

[2] = Inhibition of recombinant Plasmodium falciparum M17 aminopeptidase using H-Leu-NHMec as substrate preincubated for 10 mins followed by addition of substrate by spectrofluorimetric analysis; procedure, shortened: as §1
[3] = test system: Plasmodium falciparum; test: Antiparasitic activity against Plasmodium falciparum 3D7 assessed as growth inhibition after 72 hrs by DAPI staining-based confocal image analysis; format: functional, organism-based; details: 3D7, 72 h
Procedure, shortened: (§2)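 Sorbitol-synchronised ring-stage parasites in human O+ erythrocytes at 2% parasitaemia, 0.3% haematocrit, incubated 72 h at 37 °C (5% CO2) with three-step log serial dilutions from 20 μM top, 0.4% DMSO final. Staining with DAPI/saponin/Triton X/EDTA in PBS, confocal imaging, parasite count.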

[4] = test system: HEK293; test: Cytotoxicity against HEK293 cells assessed as cell viability after 72 hrs by resazurin assay; format: cell-based; details: human, hek293, 72 h
Procedure, shortened: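 HEK293 cells in DMEM with 10% FCS, seeded at 2000 cells/well and left to adhere overnight. Compound dose response with top final 40 μM, 0.4% DMSO. Exposure 72 h at 37 °C, 5% CO2. Medium then replaced by 44 μM resazurin in serum-free DMEM for 4-6 h. Fluorescence read at ex/em 530/595 nm.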

[5] = test system: Plasmodium falciparum; test: Antiparasitic activity against chloroquine/quinine/pyrimethamine/sulfadoxine/NITD609-resistant Plasmodium falciparum Dd2 clone 2 assessed as growth inhibition after 72 hrs by DAPI staining-based confocal image analysis; format: functional, organism-based; details: Dd2, 72 h; procedure, shortened: as §2
[6] = test system: Plasmodium falciparum; test: Antiparasitic activity against Plasmodium falciparum Dd2 assessed as growth inhibition after 72 hrs by DAPI staining-based confocal image analysis; format: functional, organism-based; details: Dd2, 72 h; procedure, shortened: as §2
[7] = Half life in human liver microsomes at 1 uM by LC/MS analysis; format: ADME
Procedure, shortened: (§3)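 Human or mouse liver microsomes, 0.4 mg/mL protein in 0.1 M phosphate pH 7.4, with 1 µM compound at 37°C. Reactions started with an NADPH-regenerating system (NADP, glucose-6-phosphate, G6P dehydrogenase) plus MgCl2. Quenched with ice-cold acetonitrile at time points from 0 to 60 min. Parent compound remaining in supernatant measured by LC-MS.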

[8] = Apparent half life in human plasma incubated for 4 hrs by UPLC/MC analysis; format: ADME, cell-free; details: read-out: t1/2(app)
Procedure, shortened: (§4)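 Pooled plasma (human n=3 donors; mouse from multiple animals), thawed and spiked to nominal 500 ng/mL test compound, final 0.2% DMSO and 0.4% acetonitrile (v/v). Incubated at 37°C, 4 h human or 6 h mouse. Duplicate samples taken at time points and snap-frozen. Quantified by UPLC/MS against matched-plasma standards. Half-life obtained by exponential decay fit of % remaining.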

[9] = Apparent half life in mouse plasma incubated for 6 hrs by UPLC/MC analysis; format: ADME, cell-free; details: read-out: t1/2(app); procedure, shortened: as §4
[10] = Half life in mouse liver microsomes at 1 uM by LC/MS analysis; format: ADME; procedure, shortened: as §3
[11] = Intrinsic clearance in mouse liver microsomes assessed per mg of protein at 1 uM by LC/MS analysis; format: ADME; details: read-out: CLH; procedure, shortened: as §3
[12] = Intrinsic clearance in human liver microsomes assessed per mg of protein at 1 uM by LC/MS analysis; format: ADME; details: read-out: CLH; procedure, shortened: as §3
[13] = Partition coefficient, log D of the compound at pH 7.4 by HPLC method; format: physicochemical; details: octanol/water
Procedure, shortened: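 LogD estimated by gradient HPLC (Lombardo-derived method). C18-type Hydro-RP column with 50 mM ammonium acetate pH 7.4 and an acetonitrile gradient of 0–100% over 13.5 min. UV detection at 220/254 nm. Retention compared with nine standards of shake-flask-determined partition coefficients.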

[14] = Kinetic solubility of compound in HCl at pH 2 by nephelometry; format: physicochemical; details: read-out: Kinetic_solubility
Procedure, shortened: (§5)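 DMSO stock serially diluted and spiked into pH 6.5 phosphate buffer or 0.01 M HCl (about pH 2.0), final 1% DMSO. Solubility range determined by nephelometry.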

[15] = Kinetic solubility of compound in phosphate buffer at pH 6.5 by nephelometry; format: physicochemical; details: read-out: Kinetic_solubility; procedure, shortened: as §5

Row | Compound | Ki [1] | Ki [2] | IC50 [3] | Activity [4] | IC50 [5] | IC50 [6] | also measured
1 | CC(C)(C)OC(=O)NC(Cc1ccc(Br)cc1)C(=O)NO (centres undefined) | 39000 nM | 7700 nM | – | – | – | – | –
2 | CC(C)(C)OC(=O)NC(C(=O)NO)c1ccc(Br)cc1 (centres undefined) | 27 nM | 80 nM | 293 nM | Non-toxic | – | – | –
3 | CC(C)(C)C(=O)NC(C(=O)NO)c1ccc(-c2ccc(F)cc2F)cc1 (centres undefined) | 2500 nM | 5.2 nM | 109 nM | Non-toxic | 216 nM | 164 nM | –
4 | Cn1cc(-c2ccc(C(NC(=O)C(C)(C)C)C(=O)NO)cc2)cn1 (centres undefined) | 11000 nM | 7.2 nM | – | – | – | – | –
5 | CC(C)(C)C(=O)NC(C(=O)NO)c1ccc(-c2c(F)cccc2F)cc1 (centres undefined) | 4800 nM | 13 nM | 142 nM | Non-toxic | 246 nM | 251 nM | –
6 | CC(C)(C)C(=O)NC(C(=O)NO)c1ccc(-c2ccsc2)cc1 (centres undefined) | 640 nM | 9.1 nM | 103 nM | Non-toxic | 100 nM | 110 nM | –
7 | CC(C)(C)OC(=O)NC(Cc1ccc(-c2ccccc2)cc1)C(=O)NO (centres undefined) | > 500000 nM | 5200 nM | – | – | – | – | –
8 | CC(C)(C)C(=O)NC(C(=O)NO)c1ccc(-c2c(F)c(F)c(F)c(F)c2F)cc1 (centres undefined) | 1800 nM | 8.4 nM | 130 nM | Non-toxic | 408 nM | 461 nM | –
9 | CC(C)(C)C(=O)NC(C(=O)NO)c1ccc(-c2cc(F)c(F)c(F)c2)cc1 (centres undefined) | 78 nM | 60 nM | 126 nM | Non-toxic | 107 nM | 189 nM | half-life at 1 µM [7]: 3.68 h; half-life [8]: > 17 h; half-life [9]: > 25 h; half-life at 1 µM [10]: 1.15 h; microsomal CLint at 1 µM [11]: 25 µL/min/mg; microsomal CLint at 1 µM [12]: 8 µL/min/mg; logD [13]: 3; solubility kinetic [14]: 12.5 µg/mL (≈ 32.9 µM); solubility kinetic [15]: 12.5 µg/mL (≈ 32.9 µM)
10 | CC(C)(C)OC(=O)NC(C(=O)NO)c1ccc(-c2cccc(F)c2)cc1 (centres undefined) | 950 nM | 130 nM | – | – | – | – | –
11 | CC(C)(C)C(=O)NC(C(=O)NO)c1ccc(-c2cccc(F)c2)cc1 (centres undefined) | 550 nM | 6.2 nM | 162 nM | Non-toxic | 316 nM | 226 nM | –
12 | CC(C)(C)OC(=O)NC(C(=O)NO)c1ccc(-c2ccc(C(F)(F)F)cc2)cc1 (centres undefined) | > 500000 nM | 470 nM | – | – | – | – | –
13 | CC(C)(C)C(=O)NC(C(=O)NO)c1ccc(-c2c(F)cc(F)cc2F)cc1 (centres undefined) | 5900 nM | 2.5 nM | 125 nM | Non-toxic | 450 nM | 267 nM | –
14 | CC(C)(C)OC(=O)NC(C(=O)NO)c1ccc(-c2cccnc2)cc1 (centres undefined) | 1100 nM | 220 nM | – | – | – | – | –
15 | CC(C)(C)OC(=O)NC(Cc1ccc(I)cc1)C(=O)NO (centres undefined) | 4300 nM | 21000 nM | – | – | – | – | –
16 | CC(C)(C)C(=O)NC(C(=O)NO)c1ccc(-c2ccccc2)cc1 (centres undefined) | 1600 nM | 7 nM | 96 nM | Non-toxic | 219 nM | 190 nM | –
17 | CC(C)(C)C(=O)NC(C(=O)NO)c1ccc(-c2ccc(F)c(F)c2)cc1 (centres undefined) | 1400 nM | 6.4 nM | 139 nM | Non-toxic | 195 nM | 170 nM | –
18 | CC(C)(C)C(=O)NC(C(=O)NO)c1ccc(Br)cc1 (centres undefined) | 65 nM | 41 nM | 169 nM | Non-toxic | 163 nM | 194 nM | –
19 | CC(C)(C)C(=O)NC(C(=O)NO)c1ccc(-c2ccc(F)cc2)cc1 (centres undefined) | 6500 nM | 33 nM | 126 nM | Non-toxic | 193 nM | 225 nM | –
20 | CC(C)(C)C(=O)NC(Cc1ccc(-c2ccccc2)cc1)C(=O)NO (centres undefined) | 27000 nM | 650 nM | – | – | – | – | –
21 | CC(C)(C)C(=O)NC(C(=O)NO)c1ccc(F)cc1 (centres undefined) | 4000 nM | 29 nM | 1530 nM | Non-toxic | 2090 nM | 2010 nM | –

Row | Compound | Ki [1] | Ki [2] | IC50 [3] | Activity [4] | IC50 [5] | IC50 [6] | also measured
22 | CC(C)(C)C(=O)NC(Cc1ccc(I)cc1)C(=O)NO (centres undefined) | 15000 nM | 16 nM | – | – | – | – | –
23 | CC(C)(C)OC(=O)NC(C(=O)NO)c1ccc(-c2cc(F)c(F)c(F)c2)cc1 (centres undefined) | 19000 nM | 200 nM | – | – | – | – | –
24 | C[C@H]1[C@H](OC(=O)CCC(=O)O)O[C@@H]2O[C@@]3(C)CC[C@H]4[C@H](C)CC[C@@H]1[C@@]24OO3 [ARTESUNATE] | – | – | – | – | 0.9 nM | 1.3 nM | –
25 | CC(C)(C)OC(=O)NC(C(=O)NO)c1ccc(F)cc1 (centres undefined) | 5300 nM | 1700 nM | – | – | – | – | –
26 | Cn1cc(-c2ccc(C(NC(=O)OC(C)(C)C)C(=O)NO)cc2)cn1 (centres undefined) | 1900 nM | 56 nM | 978 nM | Non-toxic | – | – | –
27 | CC(C)(C)C(=O)NC(Cc1ccc(Br)cc1)C(=O)NO (centres undefined) | 87000 nM | 420 nM | – | – | – | – | –
28 | CC(C)(C)OC(=O)NC(C(=O)NO)c1ccc(-c2ccc(F)cc2)cc1 (centres undefined) | 100000 nM | 74 nM | – | – | – | – | –
29 | CC(C)(C)OC(=O)NC(C(=O)NO)c1ccc(-c2ccccc2)cc1 (centres undefined) | 37000 nM | 55 nM | – | – | – | – | –
30 | Cn1cc(-c2ccc(CC(NC(=O)C(C)(C)C)C(=O)NO)cc2)cn1 (centres undefined) | 39000 nM | 740 nM | – | – | – | – | –
31 | CC(C)(C)OC(=O)NC(Cc1ccc(F)cc1)C(=O)NO (centres undefined) | 18000 nM | 2800 nM | – | – | – | – | –
32 | CC(C)(C)OC(=O)NC(C(=O)NO)c1ccc(-c2cccc(C(F)(F)F)c2)cc1 (centres undefined) | 2900 nM | 140 nM | – | – | – | – | –
33 | CC(C)(C)OC(=O)NC(C(=O)NO)c1ccc(-c2ccccc2F)cc1 (centres undefined) | 950 nM | 41 nM | 633 nM | Non-toxic | – | – | –
34 | CC(C)(C)OC(=O)NC(C(=O)NO)c1ccc(-c2ccncc2)cc1 (centres undefined) | 910 nM | 540 nM | – | – | – | – | –
35 | CC(C)(C)OC(=O)NC(C(=O)NO)c1ccc(-c2ccc(/C(N)=N/O)cc2)cc1 (centres undefined) | 400 nM | 18 nM | 334 nM | Non-toxic | – | – | –
36 | CC(C)(C)C(=O)NC(Cc1ccc(F)cc1)C(=O)NO (centres undefined) | 63000 nM | 37 nM | – | – | – | – | –
37 | CC(C)(C)C(=O)NC(C(=O)NO)c1ccc(-c2cc(F)cc(F)c2)cc1 (centres undefined) | 580 nM | 92 nM | 144 nM | Non-toxic | 232 nM | 239 nM | –
38 | CC(C)(C)OC(=O)NC(C(=O)NO)c1ccc(-c2ccsc2)cc1 (centres undefined) | 20000 nM | 64 nM | – | – | – | – | –
39 | CC(C)(C)C(=O)NC(C(=O)NO)c1ccc(-c2ccccc2F)cc1 (centres undefined) | 1600 nM | 12 nM | 131 nM | Non-toxic | 210 nM | 207 nM | –
40 | CC(C)(C)OC(=O)NC(C(=O)NO)c1ccc(-c2ccccc2C(F)(F)F)cc1 (centres undefined) | 750 nM | 120 nM | – | – | – | – | –
41 | Cn1cc(-c2ccc(CC(NC(=O)OC(C)(C)C)C(=O)NO)cc2)cn1 (centres undefined) | 120000 nM | 14000 nM | – | – | – | – | –
42 | CC(C)(C)OC(=O)NC(C(=O)NO)c1ccc(-c2cccc(/C(N)=N\O)c2)cc1 (centres undefined) | 1100 nM | 140 nM | 679 nM | Non-toxic | – | – | –

From ChEMBL document CHEMBL3763022, “Potent dual inhibitors of Plasmodium falciparum M1 and M17 aminopeptidases through optimization of S1 pocket interactions” (Eur J Med Chem, 2016)
